Data from ChEMBL document CHEMBL1944509, “Methyl-monofluorination of ibuprofen selectively increases its inhibitory activity toward cyclooxygenase-1 leading to enhanced analgesic activity and reduced gastric damage in vivo” (Bioorg Med Chem Lett, 2011).

Legend:
[1] = Drug level in ICR mouse brain at 5 mg/kg, iv after 4 hrs by HPLC/MS/MS analysis; assay type: ADME, organism-based; parameters: dose 5 mg/kg, route intravenous; conditions: read-out: Drug uptake
[2] = test system: Rattus norvegicus; test: Antiinflammatory activity in Wistar albino rat assessed as inhibition of carrageenan-induced paw edema at 30 mg/kg, ig administered 1 hr before carrageenan challenge measured after 4 hrs post carrageenan challenge by plethysmometer; assay type: functional; conditions: po, route intragastric
Method in brief: (§1)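 Male Wistar rats (140–160 g), three groups of eight; drug as 0.5% CMC suspension i.g., controls given CMC only. 1 h later, 0.1 ml of 0.1% carrageenan in 0.9% NaCl injected sub-plantar into right hind paw. Paw volume read by plethysmometer hourly to 6 h and at 24 h; inhibition % = (Vc − Vt)/Vc × 100 from mean volume increases; mean ± SEM.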

[3] = test system: Nucleic Acid; test: Ratio of drug level in brain to plasma in ICR mouse at 5 mg/kg, iv after 4 hrs by HPLC/MS/MS analysis; assay type: ADME, organism-based; parameters: dose 5 mg/kg, route intravenous
[4] = Plasma concentration in ICR mouse at 10 mg/kg, po after 0.083 hrs by HPLC/MS/MS analysis; assay type: ADME, organism-based; parameters: dose 10 mg/kg, route oral
[5] = test system: Rattus norvegicus; test: Gastrointestinal toxicity in Wistar rat assessed as ulcerogenic effect at 100 mg/kg, po measured after 17 hrs post treatment (Rvb =0.50 +/- 0.41); assay type: organism-based; parameters: dose 100 mg/kg, route oral; conditions: in vivo
Method in brief: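 Wistar rats, 150–200 g, eight per group, fasted at least 8 h with water ad libitum. Drug is given orally as a 0.5% CMC suspension at 10 ml/kg; controls get 0.5% CMC. Food is returned after 30 min. At 17 h rats are killed with CO₂ and stomachs removed. Damage score is the summed lesion lengths in mm per rat; mean ± SEM.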

[6] = test system: Nucleic Acid; test: Ratio of drug level in brain to plasma in ICR mouse at 10 mg/kg, po after 6 hrs by HPLC/MS/MS analysis; assay type: ADME, organism-based; parameters: dose 10 mg/kg, route oral
[7] = Drug level in ICR mouse brain at 10 mg/kg, po after 6 hrs by HPLC/MS/MS analysis; assay type: ADME, organism-based; parameters: dose 10 mg/kg, route oral; conditions: read-out: Drug uptake
[8] = test system: Nucleic Acid; test: Ratio of drug level in brain to plasma in ICR mouse at 5 mg/kg, iv after 6 hrs by HPLC/MS/MS analysis; assay type: ADME, organism-based; parameters: dose 5 mg/kg, route intravenous
[9] = Oral bioavailability ICR mouse at 10 mg/kg; assay type: ADME, organism-based; conditions: in vivo
Method in brief: (§2)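 ICR mice given drug intravenously at 5 mg/kg or orally at 10 mg/kg. Parameters are taken from the plasma concentration–time profile: AUC(0–t), AUC(0–∞), MRT, Cmax and bioavailability.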

[10] = test system: Mus musculus; test: Analgesic activity in Swiss albino mouse assessed as inhibition of acetic acid-induced writhing at 30 mg/kg, ig administered 1 hr before acetic acid challenge measured 10 mins post acetic acid challenge; assay type: functional; conditions: po, route intragastric
Method in brief: (§3)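 Male Swiss albino mice (22–24 g), three groups, n = 8; drug suspended in 0.5% CMC given i.g. (0.3 ml/10 g) 1 h before i.p.-unspecified injection of 1% (v/v) acetic acid at 0.1 ml/10 g. Writhes counted for 10 min starting 10 min after acetic acid; activity as percent decrease in writhing versus vehicle control; mean ± SEM, ANOVA then t-test.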

[11] = Cmax in ICR mouse at 10 mg/kg, po; assay type: ADME, organism-based; parameters: dose 10 mg/kg, route oral; conditions: in vivo; method in brief: as §2
[12] = Clearance in ICR mouse at 5 mg/kg, iv; assay type: ADME, organism-based; parameters: dose 5 mg/kg, route intravenous; conditions: in vivo
[13] = test system: Nucleic Acid; test: Ratio of drug level in brain to plasma in ICR mouse at 10 mg/kg, po after 0.083 hrs by HPLC/MS/MS analysis; assay type: ADME, organism-based; parameters: dose 10 mg/kg, route oral
[14] = test system: Mus musculus; test: Analgesic activity in Swiss albino mouse assessed as inhibition of acetic acid-induced writhing at 33.6 mg/kg, ig administered 1 hr before acetic acid challenge measured 10 mins post acetic acid challenge; assay type: functional; conditions: po, route intragastric; method in brief: as §3
[15] = biological target: T1, Prostaglandin G/H synthase 1 (Homo sapiens, UniProt P23219); test: Ratio of ibuprofen IC50 to compound IC50 for human COX1 in HEL 92.1.7 cells
[16] = test system: Nucleic Acid; test: Ratio of drug level in brain to plasma in ICR mouse at 5 mg/kg, iv after 1 hr by HPLC/MS/MS analysis; assay type: ADME, organism-based; parameters: dose 5 mg/kg, route intravenous
[17] = Apparent half life in ICR mouse at 10 mg/kg, po; assay type: ADME, organism-based; parameters: dose 10 mg/kg, route oral; conditions: in vivo, read-out: t1/2(app) (converted)
[18] = Apparent volume of distribution in ICR mouse at 5 mg/kg, iv; assay type: ADME, organism-based; parameters: dose 5 mg/kg, route intravenous; conditions: in vivo, read-out: Vz
[19] = test system: Nucleic Acid; test: Ratio of drug level in brain to plasma in ICR mouse at 10 mg/kg, po after 4 hrs by HPLC/MS/MS analysis; assay type: ADME, organism-based; parameters: dose 10 mg/kg, route oral
[20] = test system: Mus musculus; test: Ratio of drug level in brain to plasma in ICR mouse at 10 mg/kg, po
[21] = test system: Rattus norvegicus; test: Antiinflammatory activity in Wistar albino rat assessed as inhibition of carrageenan-induced paw edema at 33.6 mg/kg, ig administered 1 hr before carrageenan challenge measured after 4 hrs post carrageenan challenge by plethysmometer; assay type: functional; conditions: po, route intragastric; method in brief: as §1
[22] = biological target: T1, Prostaglandin G/H synthase 1; test: Inhibition of COX1 in human HEL 92.1.7 cells assessed as thromboxane B2 production incubated for 30 mins before arachidonic acid addition measured after 15 mins by ELISA; assay type: cell-based
Method in brief: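 HEL92.1.7 cells at 10⁸/ml in fresh medium, incubated with drug (10⁻⁶–10 μM range) for 30 min at 37 °C. TXB₂ is measured in cell-free supernatant by ELISA and expressed as a ratio to vehicle-only cultures; mean ± SD; IC50 from the concentration–response curve.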

[23] = biological target: T2, Prostaglandin G/H synthase 2 (Homo sapiens, UniProt P35354); test: Inhibition of COX2 in LPS-stimulated and PMA-treated human U937 cells assessed as PGE2 production after 15 mins by ELISA; assay type: cell-based, U-937
T2 sequence (P35354 whole entry): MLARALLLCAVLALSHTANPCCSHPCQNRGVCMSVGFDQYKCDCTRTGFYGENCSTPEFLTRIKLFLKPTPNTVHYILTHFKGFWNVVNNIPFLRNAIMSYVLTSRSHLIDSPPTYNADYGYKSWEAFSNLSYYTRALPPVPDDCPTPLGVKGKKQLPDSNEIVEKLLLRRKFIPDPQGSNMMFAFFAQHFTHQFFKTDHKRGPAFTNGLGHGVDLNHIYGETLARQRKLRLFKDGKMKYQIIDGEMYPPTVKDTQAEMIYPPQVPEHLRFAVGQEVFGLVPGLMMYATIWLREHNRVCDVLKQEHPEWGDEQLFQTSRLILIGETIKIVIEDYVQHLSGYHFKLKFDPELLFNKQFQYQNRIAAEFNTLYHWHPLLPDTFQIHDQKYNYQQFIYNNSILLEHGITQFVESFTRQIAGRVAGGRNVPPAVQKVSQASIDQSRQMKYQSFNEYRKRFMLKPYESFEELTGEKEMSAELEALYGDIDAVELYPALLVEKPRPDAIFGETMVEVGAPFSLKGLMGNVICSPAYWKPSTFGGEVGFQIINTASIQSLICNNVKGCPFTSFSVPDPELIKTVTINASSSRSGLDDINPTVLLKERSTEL

[24] = test system: Mus musculus; test: Ratio of drug level in brain to plasma in ICR mouse at 5 mg/kg, iv

T1 sequence (P23219 whole entry): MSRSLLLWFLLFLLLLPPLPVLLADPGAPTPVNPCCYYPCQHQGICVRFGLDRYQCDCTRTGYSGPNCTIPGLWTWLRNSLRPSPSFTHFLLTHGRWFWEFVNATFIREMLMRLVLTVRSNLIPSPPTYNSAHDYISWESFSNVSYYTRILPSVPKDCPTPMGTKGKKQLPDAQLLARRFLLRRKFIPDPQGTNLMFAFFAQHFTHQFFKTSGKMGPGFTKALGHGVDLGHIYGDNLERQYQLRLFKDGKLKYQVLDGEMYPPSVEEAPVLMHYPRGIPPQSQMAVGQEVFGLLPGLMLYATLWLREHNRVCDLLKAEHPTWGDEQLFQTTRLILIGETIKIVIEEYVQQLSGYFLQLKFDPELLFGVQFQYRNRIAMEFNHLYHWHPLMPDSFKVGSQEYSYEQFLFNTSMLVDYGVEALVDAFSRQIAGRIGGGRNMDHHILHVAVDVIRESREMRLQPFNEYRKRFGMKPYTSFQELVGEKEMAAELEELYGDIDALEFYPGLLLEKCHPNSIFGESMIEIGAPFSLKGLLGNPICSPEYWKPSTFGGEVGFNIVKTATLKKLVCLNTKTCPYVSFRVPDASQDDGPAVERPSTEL

## CC(C)Cc1ccc([C@H](C)C(=O)O)cc1 [DEXIBUPROFEN]
[1]
  concentration at 4 h: 41.5 ng/g
[2]
  inhibition in vivo at 30 mg/kg: 29.5%
[3]
  BPR: 0.044 mL/g
[4]
  concentration at 0.083 h: 52100 ng/mL
[5]
  Activity: Toxic
[6]
  BPR: 0.036 mL/g
[7]
  concentration at 6 h: 43.1 ng/g
[8]
  BPR: 0.059 mL/g
[9]
  bioavailability: 118%
[10]
  inhibition in vivo at 30 mg/kg: 68.7%
[11]
  Cmax: 52100 ng/mL

## CC(C)Cc1ccc([C@H](CF)C(=O)O)cc1
[12]
  clearance: 3.5 mL/min/kg
[13]
  BPR: 0.027 mL/g
[14]
  inhibition in vivo at 33.6 mg/kg: 50%
[15]
  Ratio IC50: 80
[16]
  BPR: 0.041 mL/g
[17]
  half-life: 45 min
[4]
  concentration at 0.083 h: 41800 ng/mL
[18]
  Vd: 0.27 L/kg
[19]
  BPR: 0.032 mL/g
[20]
  BPR: 0.025 mL/g
[21]
  inhibition in vivo at 33.6 mg/kg: 41.3%
[9]
  bioavailability: 108%
[22]
  IC50: 1.23 nM
  inhibition: Dose-dependent effect
[11]
  Cmax: 42100 ng/mL
[23]
  IC50: 530 nM
[24]
  BPR: 0.031 mL/g
